Ab BasE inh: blocks the Acinetobacter baumannii siderophore enzyme BasE; inhibition, % (no concentration beside the values); actives 0.1% (n = 84,000); AID 485350; purified BasE, fluorescence polarization binding displacement; in the data active means inhibition above about 25%, passing the limit was not always enough;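 further: 0% = negative plate control signal and 100% = positive plate control signal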
KSHV LANA nucl: LANA-nucleosome interaction inhibition | FITC-LANA1-23 / chicken nucleosome fluorescence polarization; hits give low values | z-score (no concentration beside the values) | actives 0.3% (n = 51,000);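 active means both repeat wells score below -2 in polarization z-score versus plate sample wells, excluding overly bright wells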
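Assay system: purified chicken nucleosomes with FITC-labelled LANA N-terminal peptide (1-23) / Probe or stimulus: 50 nM FITC-LANA1-23 probe / Compound dosing: pin-transferred compound, 100 nL / Times: compound with peptide–nucleosome mix 10–45 min at room temperature / Technique: fluorescence polarization, 480 nm excitation, 535 nm parallel and perpendicular emission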
* marks the source's active call; other numbers are inactive results; / = no result shown; ! = a repeat was not active. Shown are actives, neighbours in structure and some others; about 0.3% of the full set was active somewhere.

SMILES	Ab BasE inh	KSHV LANA nucl
CCOc1cc(C=C2C(=O)N(C)C(=S)N(C)C2=O)ccc1OC(C)C(=O)O (stereo not given)	2	0.22
C/C=C(\C)C(=O)O[C@H]1C[C@@H](OC(C)=O)[C@@]2(C(=O)OC)CO[C@@H]3C2[C@]12CO[C@](O)(C(=O)OC)[C@H]2[C@](C)(C12O[C@@]1(C)[C@H]1C[C@@H]2OC2OC=C[C@@]21O)[C@@H]3O (stereo not given in full)	-1	-0.44
CCN(CC)CC#N	5	/
C=CCn1cc(C=C2C(=O)NC(=O)NC2=O)c2ccccc21	4	-2.5*
CC12NC(=O)CN1CCc1ccccc12 (stereo not given)	5	-0.11
CC(C)n1cc(C(=O)N(C2CC2)C(C(=O)NC2CCCC2)c2ccccc2)cn1 (stereo not given)	2	-0.71
CC(=O)Oc1ccc(Cl)c2cccnc12	30*	0.18
O=C1NC(=O)C(=Cc2cn(Cc3ccccc3)c3ccccc23)C(=O)N1	3	/
COc1ccc(C2N3CCCN2CC3)cc1 (stereo not given)	5	/
CCN(CC)C(=O)c1ccc(NC(=O)Nc2ccccc2OC)cc1	1	/
C=CCN1C(=O)/C(=C/c2ccco2)C(=O)NC1=S	9	0.37
CC[n+]1c(-c2ccccc2)c2cc(N)ccc2c2ccc(N)cc21	4	-6*
CCOc1cc(C=C2C(=O)NC(=O)NC2=O)cc(Cl)c1O	1	-2.4*
CC[C@@]1(O)C(=O)OCc2c1cc1n(c2=O)Cc2cc3c(O)cccc3nc2-1	9	-3.1*!
NCCc1ccccc1F	-1	/
CCn1cc(C=C2C(=O)NC(=O)NC2=O)c2ccccc21	2	-3.2*
COc1cccc2c1OC[C@H]1CON(C)[C@@H]21	/	0.48
O=C1NC(=O)C(=Cc2cn(CCOc3ccc4c(c3)OCO4)c3ccccc23)C(=O)N1	1	/
CN1C(=O)/C(=C/c2ccc(I)o2)C(=O)NC1=S	41*	0.57
CC[C@@]1(O)C(=O)OCc2c1cc1n(c2=O)Cc2cc3ccccc3nc2-1	-3	0.017
Cc1ccc(N2C(=O)c3cc(N(C)C)ccc3P2(=O)N2CCOCC2)cc1 (stereo not given)	-6	/
CCCOc1ccc(CCN)cc1Cl	-11	-0.98
CN(C)C(=O)Oc1cccc2cccnc12	0	-0.69
C[C@@]12C[C@H](O)CCN1CCc1ccccc12	6	-2.4*
